Source: ChEMBL document CHEMBL3351725, “Design, synthesis and biological evaluation of (E)-3-(3,4-dihydroxyphenyl)acrylylpiperazine derivatives as a new class of tubulin polymerization inhibitors” (Bioorg Med Chem, 2014)
Values after ≈ are worked out from the molar mass of the structure shown.

Columns and labels:
[1] = test system: MCF7; assay: Antiproliferative activity against human MCF7 cells after 48 hrs by MTT assay; assay type: functional, cell-based; details: MCF7, 48 h
How it was run: (§1)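 Cells diluted to 2 × 10⁴ cells/mL in complete medium, seeded in 96-well plates and incubated 24 h at 37 °C, 5% CO₂ before compound addition at preset concentrations; colchicine and CA-4 as positive references. After 48 h exposure, MTT added; 4 h later 10% SDS-5% isobutyl alcohol-0.01 M HCl extraction solution added, overnight at 37 °C, absorbance read at 570 nm.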

[2] = test system: A549; assay: Antiproliferative activity against human A549 cells after 48 hrs by MTT assay; assay type: functional, cell-based; details: A549, 48 h; how it was run: as §1
[3] = Antiproliferative activity against mouse B16F10 cells after 48 hrs by MTT assay; assay type: functional, cell-based; details: B16-F10, 48 h; how it was run: as §1
[4] = biological target: Tubulin (Bos taurus, UniProt Q6B856+Q862L2+Q862F3); assay: Inhibition of bovine brain tubulin polymerization after 20 mins by turbidimetric method
[5] = test system: MCF7; assay: Cell cycle arrest in human MCF7 cells after 24 hrs by flow cytometry; assay type: functional, cell-based
[6] = test system: MCF7; assay: Cell cycle arrest in human MCF7 cells assessed as accumulation at G0/G1 phase at 1 ug/ml after 24 hrs by flow cytometry (reference value: 62.34 %); assay type: functional
[7] = test system: MCF7; assay: Cell cycle arrest in human MCF7 cells assessed as accumulation at S phase at 1 ug/ml after 24 hrs by flow cytometry (reference value: 13.05 %); assay type: functional
[8] = test system: MCF7; assay: Cell cycle arrest in human MCF7 cells assessed as accumulation at G2/M phase at 1 ug/ml after 24 hrs by flow cytometry (reference value: 24.61 %); assay type: functional
[9] = test system: MCF7; assay: Cell cycle arrest in human MCF7 cells assessed as accumulation at G0/G1 phase at 2 ug/ml after 24 hrs by flow cytometry (reference value: 62.34 %); assay type: functional
[10] = test system: MCF7; assay: Cell cycle arrest in human MCF7 cells assessed as accumulation at S phase at 2 ug/ml after 24 hrs by flow cytometry (reference value: 13.05 %); assay type: functional
[11] = test system: MCF7; assay: Cell cycle arrest in human MCF7 cells assessed as accumulation at G2/M phase at 2 ug/ml after 24 hrs by flow cytometry (reference value: 24.61 %); assay type: functional

Row | SMILES | IC50 [1] | IC50 [2] | IC50 [4] | IC50 [3] | Activity [5] | Activity [6] | Activity [7] | Activity [8] | Activity [9] | Activity [10] | Activity [11]
1 | COc1ccc(/C=C\c2cc(OC)c(OC)c(OC)c2)cc1O [COMBRETASTATIN A4] | 0.21 µg/mL (≈ 0.664 µM) | 0.46 µg/mL (≈ 1.45 µM) | – | 0.42 µg/mL (≈ 1.33 µM) | – | – | – | – | – | – | –
2 | O=C(/C=C/c1ccc(O)c(O)c1)N1CCN(c2ccc(Cl)c(Cl)c2)CC1 | 1.28 µg/mL (≈ 3.25 µM) | 1.74 µg/mL (≈ 4.42 µM) | 4.93 µM | 1.66 µg/mL (≈ 4.22 µM) | – | – | – | – | – | – | –
3 | Cc1ccc(N2CCN(C(=O)/C=C/c3ccc(O)c(O)c3)CC2)c(C)c1 | 0.78 µg/mL (≈ 2.21 µM) | 1.02 µg/mL (≈ 2.89 µM) | 2.98 µM | 1.43 µg/mL (≈ 4.06 µM) | – | – | – | – | – | – | –
4 | O=C(/C=C/c1ccc(O)c(O)c1)N1CCN(c2ccc([N+](=O)[O-])cc2)CC1 | 1.14 µg/mL (≈ 3.09 µM) | 1.56 µg/mL (≈ 4.22 µM) | 4.86 µM | 1.79 µg/mL (≈ 4.85 µM) | – | – | – | – | – | – | –
5 | O=C(/C=C/c1ccc(O)c(O)c1)N1CCN(c2ccccc2Cl)CC1 | 1.36 µg/mL (≈ 3.79 µM) | 1.44 µg/mL (≈ 4.01 µM) | 5.46 µM | 1.82 µg/mL (≈ 5.07 µM) | – | – | – | – | – | – | –
6 | COc1cc2c(c(OC)c1OC)-c1ccc(OC)c(=O)cc1[C@@H](NC(C)=O)CC2 [COLCHICINE] | 0.39 µg/mL (≈ 0.976 µM) | 0.58 µg/mL (≈ 1.45 µM) | – | 0.48 µg/mL (≈ 1.2 µM) | – | 4.6% | 11.78% | 83.62% | – | – | –
7 | O=C(/C=C/c1ccc(O)c(O)c1)N1CCN(Cc2ccccc2)CC1 | 1.48 µg/mL (≈ 4.37 µM) | 2.98 µg/mL (≈ 8.81 µM) | 9.28 µM | 3.12 µg/mL (≈ 9.22 µM) | – | – | – | – | – | – | –
8 | CCN1CCN(C(=O)/C=C/c2ccc(O)c(O)c2)CC1 | 2.06 µg/mL (≈ 7.45 µM) | 6.54 µg/mL (≈ 23.7 µM) | 12.78 µM | 6.44 µg/mL (≈ 23.3 µM) | – | – | – | – | – | – | –
9 | O=C(/C=C/c1ccc(O)c(O)c1)N1CCN(c2ccccn2)CC1 | 1.82 µg/mL (≈ 5.59 µM) | 2.32 µg/mL (≈ 7.13 µM) | 11.61 µM | 3.01 µg/mL (≈ 9.25 µM) | – | – | – | – | – | – | –
10 | COc1ccccc1N1CCN(C(=O)/C=C/c2ccc(O)c(O)c2)CC1 | 0.54 µg/mL (≈ 1.52 µM) | 0.98 µg/mL (≈ 2.77 µM) | 1.72 µM | 1.23 µg/mL (≈ 3.47 µM) | – | – | – | – | – | – | –

Further lines, with some results ahead:

Row | IC50 [1] | IC50 [2] | IC50 [4] | SMILES | IC50 [3] | Activity [5] | Activity [6] | Activity [7] | Activity [8] | Activity [9] | Activity [10] | Activity [11]
11 | 0.32 µg/mL (≈ 0.772 µM) | 0.54 µg/mL (≈ 1.3 µM) | 0.92 µM | O=C(/C=C/c1ccc(O)c(O)c1)N1CCN(C(c2ccccc2)c2ccccc2)CC1 | 0.44 µg/mL (≈ 1.06 µM) | Dose-dependent effect | 18.33% | 18.18% | 63.39% | 2.63% | 13.01% | 84.36%
12 | 0.52 µg/mL (≈ 1.47 µM) | 0.93 µg/mL (≈ 2.62 µM) | 1.86 µM | COc1ccc(N2CCN(C(=O)/C=C/c3ccc(O)c(O)c3)CC2)cc1 | 1.21 µg/mL (≈ 3.41 µM) | – | – | – | – | – | – | –
13 | 1.44 µg/mL (≈ 4.21 µM) | 1.25 µg/mL (≈ 3.65 µM) | 7.39 µM | O=C(/C=C/c1ccc(O)c(O)c1)N1CCN(c2ccc(F)cc2)CC1 | 1.68 µg/mL (≈ 4.91 µM) | – | – | – | – | – | – | –
14 | 1.34 µg/mL (≈ 3.73 µM) | 1.29 µg/mL (≈ 3.6 µM) | 5.28 µM | O=C(/C=C/c1ccc(O)c(O)c1)N1CCN(c2cccc(Cl)c2)CC1 | 1.71 µg/mL (≈ 4.77 µM) | – | – | – | – | – | – | –
15 | 0.48 µg/mL (≈ 1.07 µM) | 0.8 µg/mL (≈ 1.78 µM) | 1.56 µM | O=C(/C=C/c1ccc(O)c(O)c1)N1CCN(C(c2ccccc2)c2ccc(Cl)cc2)CC1 (configuration not stated) | 0.68 µg/mL (≈ 1.51 µM) | – | – | – | – | – | – | –
16 | 1.12 µg/mL (≈ 2.85 µM) | 1.68 µg/mL (≈ 4.27 µM) | 4.42 µM | O=C(/C=C/c1ccc(O)c(O)c1)N1CCN(c2cccc(Cl)c2Cl)CC1 | 2.01 µg/mL (≈ 5.11 µM) | – | – | – | – | – | – | –
17 | 1.38 µg/mL (≈ 4.03 µM) | 1.43 µg/mL (≈ 4.18 µM) | 7.78 µM | O=C(/C=C/c1ccc(O)c(O)c1)N1CCN(c2ccccc2F)CC1 | 2.43 µg/mL (≈ 7.1 µM) | – | – | – | – | – | – | –
18 | 0.92 µg/mL (≈ 2.6 µM) | 1.27 µg/mL (≈ 3.58 µM) | 3.08 µM | COc1cccc(N2CCN(C(=O)/C=C/c3ccc(O)c(O)c3)CC2)c1 | 1.46 µg/mL (≈ 4.12 µM) | – | – | – | – | – | – | –
19 | 0.43 µg/mL (≈ 0.955 µM) | 0.73 µg/mL (≈ 1.62 µM) | 1.44 µM | O=C(/C=C/c1ccc(O)c(O)c1)N1CCN(C(c2ccc(F)cc2)c2ccc(F)cc2)CC1 | 0.52 µg/mL (≈ 1.15 µM) | – | – | – | – | – | – | –
20 | 1.24 µg/mL (≈ 3.16 µM) | 1.74 µg/mL (≈ 4.43 µM) | 5.89 µM | O=C(/C=C/c1ccc(O)c(O)c1)N1CCN(c2cccc(C(F)(F)F)c2)CC1 | 2.01 µg/mL (≈ 5.12 µM) | – | – | – | – | – | – | –
21 | 1.03 µg/mL (≈ 3.18 µM) | 1.32 µg/mL (≈ 4.07 µM) | 3.14 µM | O=C(/C=C/c1ccc(O)c(O)c1)N1CCN(c2ccccc2)CC1 | 1.78 µg/mL (≈ 5.49 µM) | – | – | – | – | – | – | –
